Source: ChEMBL document CHEMBL4680121, “Development of (4-methoxyphenyl)-1H-tetrazol-5-amine regioisomers as a new class of selective antitubercular agents” (Eur J Med Chem, 2020)
pIC50: −log10 of the molar value. Values after ≈ are worked out from the molar mass of the structure shown.

Assays:
V79 [1] = assay: Cytotoxicity against Chinese Hamster V79 cells assessed as reduction in cell viability at 100 uM measured after 72 hrs by MTT assay; format: cell-based, Cricetulus griseus; settings: v79, 72 h
Summary of the method: (§1)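 MTT viability assay on cells grown in DMEM with 10% heat-inactivated FBS, penicillin/streptomycin and 20 mM HEPES at 37 °C/5% CO2. Cells were seeded at 1×10^4 per well and allowed to adhere for 24 h, then the medium was refreshed. Compounds were added at 20–140 μM for 72 h at 37 °C, followed by MTT (0.5 mg/mL in serum-free medium) for 4 h. Untreated cells served as control. IC50 is the concentration giving 50% growth inhibition versus control.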

[2] = system: Mycobacterium scrofulaceum; assay: Antibacterial activity against Mycobacterium scrofulaceum assessed as inhibition of microbial growth incubated for 1 week by MABA method; format: functional; settings: 168 h, time 1 weeks
Summary of the method: (§2)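 Microplate Alamar Blue assay using two-fold serial microdilution in Middlebrook 7H9 broth with 10% OADC, compounds 0.125–512 µg/ml from DMSO stocks. Inoculum came from fresh LJ culture, was adjusted to McFarland 1 and diluted 1:20. Plates were incubated 1 week at 37 °C, Alamar blue was added and plates were re-incubated 24 h. MIC was the lowest concentration preventing the blue-to-pink change. Each plate carried growth and sterile controls.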

Mycobacterium xenopi = assay: Antibacterial activity against Mycobacterium xenopi assessed as inhibition of microbial growth incubated for 1 week by MABA method; format: functional; settings: 168 h, time 1 weeks; summary of the method: as §2
HaCaT [3] = assay: Cytotoxicity against human HaCaT cells assessed as reduction in cell viability measured after 72 hrs by MTT assay; format: cell-based; summary of the method: as §1
[4] = system: Mycobacterium scrofulaceum; assay: Potency index, ratio of isoniazid MIC to test compound MIC for antibacterial activity against Mycobacterium scrofulaceum assessed as inhibition of microbial growth incubated for 1 week by MABA method; format: functional; settings: time 1 weeks
HaCaT [5] = assay: Cytotoxicity against human HaCaT cells assessed as reduction in cell viability at 100 uM measured after 72 hrs by MTT assay; format: cell-based; summary of the method: as §1
Escherichia coli = assay: Antibacterial activity against Escherichia coli ATCC 25922 assessed as bacterial growth inhibition measured after 18 hrs by two-fold serial microdilution method; format: functional
Summary of the method: (§3)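 Two-fold serial broth microdilution in MH II medium following modified CLSI procedures. Compounds were dissolved in DMSO and diluted in medium to at most 1% solvent, tested from 0.03125 to 512 μg/ml. Final inoculum 10^6 CFU/ml. MIC was taken as the lowest concentration with no visible growth after 18 h at 35 °C.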

[6] = system: Mycobacterium intracellulare; assay: Antimycobacterial activity against Mycobacterium intracellulare assessed as inhibition of microbial growth incubated for 1 week by MABA method; format: functional; settings: 168 h, time 1 weeks; summary of the method: as §2
[7] = system: Mycolicibacterium fortuitum; assay: Antibacterial activity against Mycobacterium fortuitum assessed as inhibition of microbial growth incubated for 1 week by MABA method; format: functional; settings: 168 h, time 1 weeks; summary of the method: as §2
Proteus vulgaris = assay: Antibacterial activity against Proteus vulgaris NCTC 4635 assessed as bacterial growth inhibition measured after 18 hrs by two-fold serial microdilution method; format: functional; summary of the method: as §3
Klebsiella pneumoniae = assay: Antibacterial activity against Klebsiella pneumoniae ATCC 10031 assessed as bacterial growth inhibition measured after 18 hrs by two-fold serial microdilution method; format: functional; summary of the method: as §3
Staphylococcus aureus [8] = assay: Antibacterial activity against Staphylococcus aureus NCTC 4163 assessed as bacterial growth inhibition measured after 18 hrs by two-fold serial microdilution method; format: functional; summary of the method: as §3
[9] = system: Mycobacterium tuberculosis; assay: Antitubercular activity against Mycobacterium tuberculosis H37Rv ATCC 25618 assessed as inhibition of microbial growth incubated for 1 week by MABA method; format: functional; settings: H37Rv ATCC 25618, 168 h, time 1 weeks
Summary of the method: (§4)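 Microplate Alamar Blue assay in Middlebrook 7H9 broth with 10% OADC. Inoculum from fresh LJ culture was adjusted to McFarland 1 and diluted 1:20. DMSO stocks were two-fold serially diluted to final 0.125–512 µg/ml, with growth and sterile controls. Plates ran 1 week at 37 °C, then Alamar blue was added for 24 h. MIC is the lowest concentration preventing the blue-to-pink change.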

Staphylococcus aureus [10] = assay: Antibacterial activity against Staphylococcus aureus ATCC 6538 assessed as bacterial growth inhibition measured after 18 hrs by two-fold serial microdilution method; format: functional; summary of the method: as §3
[11] = system: Mycobacterium tuberculosis; assay: Antitubercular activity against Mycobacterium tuberculosis Spec.192 assessed as inhibition of microbial growth incubated for 1 week by MABA method; format: functional; settings: Mycobacterium tuberculosis, 192, 168 h; time 1 weeks; summary of the method: as §4
Mycobacterium kansasii = assay: Antibacterial activity against Mycobacterium kansasii assessed as inhibition of microbial growth incubated for 1 week by MABA method; format: functional; settings: 168 h, time 1 weeks; summary of the method: as §2
Pseudomonas aeruginosa [12] = assay: Antibacterial activity against Pseudomonas aeruginosa NCTC 6749 assessed as bacterial growth inhibition measured after 18 hrs by two-fold serial microdilution method; format: functional; summary of the method: as §3
Pseudomonas aeruginosa [13] = assay: Antibacterial activity against Pseudomonas aeruginosa PAO1 assessed as bacterial growth inhibition measured after 18 hrs by two-fold serial microdilution method; format: functional; summary of the method: as §3
[14] = system: Staphylococcus epidermidis; assay: Antibacterial activity against Staphylococcus epidermidis ATCC 1457 assessed as bacterial growth inhibition measured after 18 hrs by two-fold serial microdilution method; format: functional; summary of the method: as §3
V79 [15] = assay: Cytotoxicity against Chinese Hamster V79 cells assessed as reduction in cell viability measured after 72 hrs by MTT assay; format: cell-based; settings: Cricetulus griseus, V79, 72 h; summary of the method: as §1
[16] = system: Staphylococcus epidermidis; assay: Antibacterial activity against Staphylococcus epidermidis ATCC 12228 assessed as bacterial growth inhibition measured after 18 hrs by two-fold serial microdilution method; format: functional; summary of the method: as §3
Mycobacterium avium = assay: Antimycobacterial activity against Mycobacterium avium assessed as inhibition of microbial growth incubated for 1 week by MABA method; format: functional; settings: 168 h, time 1 weeks; summary of the method: as §4
[17] = system: Staphylococcus epidermidis; assay: Antibacterial activity against Staphylococcus epidermidis ATCC 35984/RP62A assessed as bacterial growth inhibition measured after 18 hrs by two-fold serial microdilution method; format: functional; summary of the method: as §3

## COc1ccc(Nc2nnnn2-c2ccc(Cl)cc2)cc1
V79 [1]
  Activity: Non-Toxic
[2]
  MIC: 16 µg/mL
Mycobacterium xenopi
  MIC: 128 µg/mL
HaCaT [3]
  pIC50: 3.99
[4]
  Ratio: 4
HaCaT [5]
  Activity: Non-Toxic
Escherichia coli
  MIC: > 256 µg/mL
[6]
  MIC: 128 µg/mL
[7]
  MIC: > 512 µg/mL
Proteus vulgaris
  MIC: > 256 µg/mL
Klebsiella pneumoniae
  MIC: > 256 µg/mL
Staphylococcus aureus [8]
  MIC: 256 µg/mL (≈ 848 µM)
[9]
  MIC: 8 µg/mL
Staphylococcus aureus [10]
  MIC: > 256 µg/mL
[11]
  MIC: 8 µg/mL
Mycobacterium kansasii
  MIC: 512 µg/mL
Pseudomonas aeruginosa [12]
  MIC: > 256 µg/mL
Pseudomonas aeruginosa [13]
  MIC: > 256 µg/mL
[14]
  MIC: > 256 µg/mL
V79 [15]
  pIC50: 3.94
[16]
  MIC: 256 µg/mL (≈ 848 µM)
Mycobacterium avium
  MIC: 256 µg/mL
[17]
  MIC: 256 µg/mL (≈ 848 µM)
